Measured values published in ChEMBL document CHEMBL4706639, “Discovery of Novel Azetidine Amides as Potent Small-Molecule STAT3 Inhibitors” (J Med Chem, 2021).
Activity calls are given as the source filed them. The rule behind the calls is not given here.

Assays:
MDA-MB-231 [1] = assay: Antiproliferative activity against human MDA-MB-231 cells assessed as reduction in cell viability incubated for 72 hrs by CyQuant assay; type: functional, cell-based; settings: MDA-MB-231, 72 h
MCF7 = assay: Antiproliferative activity against human MCF7 cells assessed as reduction in cell viability incubated for 72 hrs by CyQuant assay; type: functional, cell-based; settings: MCF7, 72 h
MDA-MB-468 = assay: Antiproliferative activity against human MDA-MB-468 cells harbouring STAT3 assessed as reduction in cell viability incubated for 72 hrs by CyQuant assay; type: functional, cell-based; settings: MDA-MB-468, 72 h
MCF-10A = assay: Cytotoxicity against human MCF-10A cells assessed as reduction in cell viability incubated for 72 hrs by CyQuant assay; type: cell-based
[2] = target: Signal transducer and activator of transcription 3 (Mus musculus, UniProt P42227); assay: Inhibition of oligonucleotide [32P]-labelled 5'-AGCITCATTTCCCGTAAATCCCTA probe binding to STAT3 SH2 domain in mouse NIH3T3/v-Src nuclear extract preincubated for 30 mins followed by hSIE probe addition by EMSA analysis; type: subcellular, Nucleus
MDA-MB-231 [3] = assay: Anticlonogenic activity against human MDA-MB-231 cells assessed as inhibition of colony formation at 0.5 to 1 uM incubated for 4 hrs by crystal violet staining based assay; type: functional, cell-based; settings: dose 0.5-1 µM
Summary of the method: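 MDA-MB-231 cells seeded as single-cell cultures (250 cells per well), treated once the next day with compound at 0–1 μM and grown until large colonies were visible. Colonies stained with crystal violet for 4 h and photographed. Three independent determinations.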

NIH3T3 = assay: Inhibition of oligonucleotide [32P]-labelled 5'-AGATTTCTAGGAATTCAA probe binding to STAT5 homodimer in mouse NIH3T3 nuclear extract at 10 uM preincubated for 30 mins followed by MGFe probe addition by EMSA analysis
[4] = target: T1, Signal transducer and activator of transcription 1 (Mus musculus) (UniProt P42225); assay: Inhibition of oligonucleotide [32P]-labelled 5'-AGCITCATTTCCCGTAAATCCCTA probe binding to STAT1 homodimer in mouse NIH3T3 nuclear extract at 10 uM preincubated for 30 mins followed by hSIE probe addition by EMSA analysis
T1 sequence (whole entry): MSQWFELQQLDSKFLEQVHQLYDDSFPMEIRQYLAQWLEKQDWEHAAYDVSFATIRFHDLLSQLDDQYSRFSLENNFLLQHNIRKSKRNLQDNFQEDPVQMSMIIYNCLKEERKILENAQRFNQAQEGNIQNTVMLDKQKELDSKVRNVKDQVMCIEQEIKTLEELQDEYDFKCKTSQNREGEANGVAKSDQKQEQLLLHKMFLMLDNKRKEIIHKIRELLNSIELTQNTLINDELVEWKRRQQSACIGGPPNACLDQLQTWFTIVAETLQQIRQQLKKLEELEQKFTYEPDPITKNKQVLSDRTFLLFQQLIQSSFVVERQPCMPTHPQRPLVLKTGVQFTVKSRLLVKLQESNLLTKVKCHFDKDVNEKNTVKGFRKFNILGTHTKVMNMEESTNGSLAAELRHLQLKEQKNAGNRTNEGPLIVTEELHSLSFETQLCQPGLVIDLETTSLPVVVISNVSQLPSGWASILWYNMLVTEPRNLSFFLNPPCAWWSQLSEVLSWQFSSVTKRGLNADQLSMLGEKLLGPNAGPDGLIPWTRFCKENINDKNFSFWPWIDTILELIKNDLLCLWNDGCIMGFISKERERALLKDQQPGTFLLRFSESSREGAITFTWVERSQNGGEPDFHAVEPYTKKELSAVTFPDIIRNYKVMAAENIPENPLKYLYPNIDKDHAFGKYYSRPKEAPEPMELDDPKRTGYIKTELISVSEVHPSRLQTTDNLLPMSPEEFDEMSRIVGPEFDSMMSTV

MDA-MB-231 [5] = assay: Antiproliferative activity against human MDA-MB-231 cells harbouring STAT3 assessed as reduction in cell viability at upto 10 uM incubated for 72 hrs by CyQuant assay; type: functional, cell-based; settings: MDA-MB-231, 72 h

Signal transducer and activator of transcription 3, sequence (P42227 whole entry, the tested form may be a part): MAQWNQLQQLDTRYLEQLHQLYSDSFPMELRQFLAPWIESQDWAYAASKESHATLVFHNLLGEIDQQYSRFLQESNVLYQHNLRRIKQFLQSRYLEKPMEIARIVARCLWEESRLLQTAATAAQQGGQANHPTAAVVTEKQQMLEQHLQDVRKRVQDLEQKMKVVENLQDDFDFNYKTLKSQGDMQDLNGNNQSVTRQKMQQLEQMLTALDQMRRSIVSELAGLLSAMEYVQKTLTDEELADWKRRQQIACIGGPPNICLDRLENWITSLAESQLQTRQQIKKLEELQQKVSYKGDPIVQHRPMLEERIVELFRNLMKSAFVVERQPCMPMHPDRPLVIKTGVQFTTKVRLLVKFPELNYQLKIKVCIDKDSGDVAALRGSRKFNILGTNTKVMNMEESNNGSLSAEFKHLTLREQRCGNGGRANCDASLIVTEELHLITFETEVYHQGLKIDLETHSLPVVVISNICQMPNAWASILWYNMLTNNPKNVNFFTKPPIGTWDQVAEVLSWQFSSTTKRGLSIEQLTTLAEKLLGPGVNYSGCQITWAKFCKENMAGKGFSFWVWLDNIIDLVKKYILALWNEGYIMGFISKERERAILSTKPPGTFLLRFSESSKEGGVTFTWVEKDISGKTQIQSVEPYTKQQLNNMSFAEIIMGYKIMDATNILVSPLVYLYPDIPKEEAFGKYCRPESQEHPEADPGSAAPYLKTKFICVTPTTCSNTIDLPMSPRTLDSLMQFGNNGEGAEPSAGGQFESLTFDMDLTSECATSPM

SMILES	EC50 (MDA-MB-231 [1])	EC50 (MCF7)	EC50 (MDA-MB-468)	EC50 (MCF-10A)	also measured
O=C(NO)c1cc(F)c(N(Cc2ccc(C3CCOCC3)cc2)C(=O)[C@H]2CCN2S(=O)(=O)c2c(F)c(F)c(F)c(F)c2F)cc1O	5.1 µM				
COC(=O)c1ccc(N(Cc2cnc(C3CCCCC3)cn2)C(=O)[C@H]2CCN2S(=O)(=O)c2c(F)c(F)c(F)c(F)c2F)cc1O		5.7 µM	1.6 µM	3.8 µM	IC50 [2]: 7.5 µM; inhibition (MDA-MB-231 [3]): Active
O=C([C@H]1CCN1S(=O)(=O)c1c(F)c(F)c(F)c(F)c1F)N(Cc1cnc(C2CCCCC2)cn1)c1ccc2c(=O)[nH]cnc2c1	4.2 µM				
O=C([C@H]1CCN1S(=O)(=O)c1c(F)c(F)c(F)c(F)c1F)N(Cc1cnc(C2CCCCC2)cn1)c1cc2[nH]ncc2cc1F	2 µM	4.6 µM	2 µM	3.2 µM	
O=C([C@H]1CCN1S(=O)(=O)c1c(F)c(F)c(F)c(F)c1F)N(Cc1cnc(C2CCCCC2)cn1)c1ccc2c(=O)[nH]ncc2c1	4.8 µM				
O=C(NO)c1ccc(N(Cc2ccc(C3CCCCC3)cc2)C(=O)[C@H]2CCN2S(=O)(=O)c2c(F)c(F)c(F)c(F)c2F)c(F)c1					inhibition (NIH3T3): Active; inhibition [4]: Active
O=C(NO)c1ccc(N(Cc2ccc(C3CCOCC3)cc2)C(=O)[C@H]2CCN2S(=O)(=O)c2c(F)c(F)c(F)c(F)c2F)cc1	4 µM	> 10 µM	2.1 µM	4.3 µM	
CONC(=O)c1ccc(N(Cc2ccc(C3CCCCC3)cn2)C(=O)[C@H]2CCN2S(=O)(=O)c2c(F)c(F)c(F)c(F)c2F)cc1O	6.7 µM		3.9 µM		
COc1ccc(S(=O)(=O)Nc2cc(-c3c(O)ccc4ccccc34)c(O)c3ccccc23)cc1 [C-188-9]		13.8 µM			EC50 (MDA-MB-231 [5]): 25.7 µM
O=C(O)c1ccc(N(Cc2ccc(C3CCCCC3)cn2)C(=O)[C@H]2CCN2S(=O)(=O)c2c(F)c(F)c(F)c(F)c2F)cn1					IC50 [2]: > 2 µM
COC(=O)c1ccc(N(Cc2ccc(C3CCCCC3)cc2)C(=O)[C@H]2CCN2S(=O)(=O)c2c(F)c(F)c(F)c(F)c2F)cc1O	2.7 µM				inhibition (NIH3T3): Active; IC50 [2]: > 4 µM; inhibition [4]: Active
O=C(O)c1cc(F)c(N(Cc2ccc(C3CCCCC3)cc2)C(=O)[C@H]2CCN2S(=O)(=O)c2c(F)c(F)c(F)c(F)c2F)cc1O					inhibition (NIH3T3): Active; inhibition [4]: Active
COC(=O)c1ccc(N(Cc2ccc(C3CCCCC3)cn2)C(=O)[C@H]2CCN2S(=O)(=O)c2c(F)c(F)c(F)c(F)c2F)cc1O	1.8 µM				
O=C([C@H]1CCN1S(=O)(=O)c1c(F)c(F)c(F)c(F)c1F)N(Cc1ccc(C2CCCCC2)cn1)c1ccc2nn[nH]c2c1	6.6 µM		5.1 µM		
Cn1cnc2cc(N(Cc3ccc(C4CCCCC4)cn3)C(=O)[C@H]3CCN3S(=O)(=O)c3c(F)c(F)c(F)c(F)c3F)ccc2c1=O	2.1 µM	3.2 µM	2.2 µM	4.7 µM	
O=C(O)c1ccc(N(Cc2ccc(C3CCOCC3)nc2)C(=O)[C@H]2CCN2S(=O)(=O)c2c(F)c(F)c(F)c(F)c2F)cc1O					inhibition (NIH3T3): Active; inhibition [4]: Active
O=C(O)c1ccc(N(Cc2ccc(C3CCCCC3)nc2)C(=O)[C@H]2CCN2S(=O)(=O)c2c(F)c(F)c(F)c(F)c2F)cc1O					inhibition (NIH3T3): Active; inhibition [4]: Active
O=C(NO)c1ccc(N(Cc2ccc(C3CCCCC3)cn2)C(=O)[C@H]2CCN2S(=O)(=O)c2c(F)c(F)c(F)c(F)c2F)cc1O			6.2 µM		
COC(=O)c1ccc(N(Cc2ccc(C3CCCCC3)nc2)C(=O)[C@H]2CCN2S(=O)(=O)c2c(F)c(F)c(F)c(F)c2F)cc1O	2 µM				
O=C1NCc2cc(N(Cc3ccc(C4CCCCC4)cn3)C(=O)[C@H]3CCN3S(=O)(=O)c3c(F)c(F)c(F)c(F)c3F)c(F)cc21	2 µM				
COC(=O)c1ccc(N(Cc2ccc(C3CCCCC3)cc2)C(=O)[C@H]2CCN2S(=O)(=O)c2c(F)c(F)c(F)c(F)c2F)c(F)c1	4.4 µM				inhibition (NIH3T3): Active; IC50 [2]: > 4 µM; inhibition [4]: Active
O=C([C@H]1CCN1S(=O)(=O)c1c(F)c(F)c(F)c(F)c1F)N(Cc1ccc(C2CCCCC2)cn1)c1cc2[nH]ncc2cc1F	2.3 µM	4.8 µM	3.2 µM	4.9 µM	
O=C(O)c1coc(N(Cc2ccc(C3CCCCC3)cc2)C(=O)[C@H]2CCN2S(=O)(=O)c2c(F)c(F)c(F)c(F)c2F)n1					IC50 [2]: > 5 µM
O=C(NO)c1ccc(N(Cc2cnc(C3CCCCC3)cn2)C(=O)[C@H]2CCN2S(=O)(=O)c2c(F)c(F)c(F)c(F)c2F)cc1O	5.2 µM		5.1 µM		
O=C([C@H]1CCN1S(=O)(=O)c1c(F)c(F)c(F)c(F)c1F)N(Cc1cnc(C2CCCCC2)cn1)c1ccc2nn[nH]c2c1	2.1 µM		2.3 µM		
O=C(O)c1ccc(N(Cc2ccc(C3CCOCC3)cc2)C(=O)[C@H]2CCN2S(=O)(=O)c2c(F)c(F)c(F)c(F)c2F)cc1O					inhibition (NIH3T3): Active; inhibition [4]: Active
O=C(NO)c1ccc(N(Cc2ccc(C3CCCCC3)cn2)C(=O)[C@H]2CCN2S(=O)(=O)c2c(F)c(F)c(F)c(F)c2F)c(F)c1	5.8 µM		4.2 µM		
O=C(O)c1ccc(N(Cc2ccc(C3CCCC3)cc2)C(=O)[C@H]2CCN2S(=O)(=O)c2c(F)c(F)c(F)c(F)c2F)cc1O					inhibition (NIH3T3): Active; inhibition [4]: Active
NC(=O)c1ccc(N(Cc2ccc(C3CCCCC3)cn2)C(=O)[C@H]2CCN2S(=O)(=O)c2c(F)c(F)c(F)c(F)c2F)cc1O	2.9 µM	4.6 µM	2.6 µM	7.2 µM	

More lines, main results first:

EC50 (MDA-MB-231 [1])	EC50 (MCF7)	EC50 (MDA-MB-468)	SMILES	EC50 (MCF-10A)	also measured
5 µM	6.8 µM		O=C(NO)c1ccc(N(Cc2ccc(C3CCCCC3)cc2)C(=O)[C@H]2CCN2S(=O)(=O)c2c(F)c(F)c(F)c(F)c2F)cc1	7.9 µM	
5.1 µM	9.7 µM	6.4 µM	O=C(NO)c1ccc(N(Cc2ccc(C3CCCCC3)cc2)C(=O)[C@H]2CCN2S(=O)(=O)c2c(F)c(F)c(F)c(F)c2F)cc1O	7.5 µM	inhibition (NIH3T3): Active; inhibition [4]: Active
1.4 µM	6.2 µM	3.8 µM	O=C([C@H]1CCN1S(=O)(=O)c1c(F)c(F)c(F)c(F)c1F)N(Cc1ccc(C2CCCCC2)cc1)c1ccc2c(=O)[nH]ccc2c1	5.3 µM	
3.3 µM	3.6 µM	1.5 µM	O=C([C@H]1CCN1S(=O)(=O)c1c(F)c(F)c(F)c(F)c1F)N(Cc1ccc(C2CCCCC2)cn1)c1ccc2c(=O)[nH]cnc2c1	4 µM	
2.4 µM	9.4 µM		O=C([C@H]1CCN1S(=O)(=O)c1c(F)c(F)c(F)c(F)c1F)N(Cc1ccc(C2CCCCC2)cc1)c1cc2[nH]ncc2cc1F	8.1 µM	
1.2 µM	2.2 µM	2 µM	O=C([C@H]1CCN1S(=O)(=O)c1c(F)c(F)c(F)c(F)c1F)N(Cc1ccc(C2CCCCC2)cn1)c1ccc2c(=O)[nH]ccc2c1	2.7 µM	
3.1 µM	7.2 µM	1.8 µM	O=C(NO)c1ccc(N(Cc2ccc(C3CCCC3)cc2)C(=O)[C@H]2CCN2S(=O)(=O)c2c(F)c(F)c(F)c(F)c2F)cc1	7.3 µM	
1.6 µM	4.5 µM	1.1 µM	O=C([C@H]1CCN1S(=O)(=O)c1c(F)c(F)c(F)c(F)c1F)N(Cc1ccc(C2CCCCC2)cc1)c1ccc2c(=O)[nH]ncc2c1	4.6 µM	
2.3 µM	2.8 µM		Cn1ccc2cc(N(Cc3ccc(C4CCCCC4)cn3)C(=O)[C@H]3CCN3S(=O)(=O)c3c(F)c(F)c(F)c(F)c3F)ccc2c1=O	4.4 µM	
2 µM			O=C1NCc2cc(N(Cc3ccc(C4CCCCC4)cn3)C(=O)[C@H]3CCN3S(=O)(=O)c3c(F)c(F)c(F)c(F)c3F)ccc21		
